According to ChEMBL document CHEMBL2177067 (J Med Chem, 2012):
Converted amounts (≈) assume the structure as drawn. The source made the active and inactive calls. The calls are words filed in the database; no cut-off is given here.

Experiments:
Staphylococcus aureus [1] = test: Antibacterial activity against methicillin-resistant Staphylococcus aureus 1094; format: functional
Staphylococcus aureus [2] = test: Antibacterial activity against methicillin-resistant Staphylococcus aureus 1234558336; format: functional
Staphylococcus aureus [3] = test: Antibacterial activity against methicillin-resistant Staphylococcus aureus 1234549404; format: functional
Staphylococcus aureus [4] = test: Antibacterial activity against methicillin-resistant Staphylococcus aureus 1234547263; format: functional
Staphylococcus aureus [5] = test: Antibacterial activity against methicillin-resistant Staphylococcus aureus 1234544081; format: functional
Staphylococcus aureus [6] = test: Antibacterial activity against methicillin-resistant Staphylococcus aureus 1234522733; format: functional
Staphylococcus aureus [7] = test: Antibacterial activity against methicillin-resistant Staphylococcus aureus 1234543349; format: functional
Staphylococcus aureus [8] = test: Antibacterial activity against Staphylococcus aureus ATCC 25923; format: functional
Enterococcus faecium [9] = test: Antibacterial activity against vancomycin-resistant Enterococcus faecium 1644; format: functional
Enterococcus faecium [10] = test: Antibacterial activity against vancomycin-resistant Enterococcus faecium B42762; format: functional
Enterococcus faecium [11] = test: Antibacterial activity against Enterococcus faecium ATCC 19434; format: functional
Enterococcus faecalis [12] = test: Antibacterial activity against vancomycin-resistant Enterococcus faecalis F118; format: functional
Enterococcus faecalis [13] = test: Antibacterial activity against vancomycin-resistant Enterococcus faecalis 700802; format: functional
Enterococcus faecalis [14] = test: Antibacterial activity against vancomycin-resistant Enterococcus faecalis 51299; format: functional
Enterococcus faecalis [15] = test: Antibacterial activity against vancomycin-resistant Enterococcus faecalis ATCC 51575; format: functional
Enterococcus faecalis [16] = test: Antibacterial activity against Enterococcus faecalis ATCC 29212; format: functional
Bacillus licheniformis = test: Antibacterial activity against Bacillus licheniformis ATCC 14580; format: functional
Bacillus anthracis [17] = test: Antibacterial activity against Bacillus anthracis Sterne; format: functional
Bacillus thuringiensis = test: Antibacterial activity against Bacillus thuringiensis ATCC 10792; format: functional
Bacillus subtilis = test: Antibacterial activity against Bacillus subtilis BD54; format: functional
Staphylococcus aureus [18] = test: Inhibition of Staphylococcus aureus ATCC 25923 single-strand DNA stimulated ATPase activity of replicative DnaB helicase at 50 uM by FRET assay
HeLa = test: Cytotoxicity against human HeLa cells by MTS assay; format: cell-based
Staphylococcus aureus [19] = test: Antibacterial activity against Staphylococcus aureus ATCC 25923 by broth microdilution method; format: functional
Bacillus anthracis [20] = test: Antibacterial activity against Bacillus anthracis by broth microdilution method; format: functional
[21] = Inhibition of Staphylococcus aureus ATCC 25923 replicative DnaB helicase-mediated ATP-dependent dissociation of Hel-5'FAM:Hel-3'BHQ by FRET assay
Outline: (§1)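 Unwinding was read by FRET as helicase-driven, ATP-dependent dissociation of annealed Hel-5′FAM and Hel-3′BHQ oligonucleotides, one fluorescent and the other quencher-labelled. The replicative helicases were prepared as described earlier.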

Replicative DNA helicase = target: T1, Replicative DNA helicase (Bacillus anthracis, UniProt A0A6L8Q2B7); test: Inhibition of Bacillus anthracis Sterne 34F2 replicative DNA helicase-mediated ATP-dependent dissociation of Hel-5'FAM:Hel-3'BHQ by FRET assay; parameters: species or system Bacillus anthracis str. Sterne; outline: as §1
T1 sequence (A0A6L8Q2B7 whole entry): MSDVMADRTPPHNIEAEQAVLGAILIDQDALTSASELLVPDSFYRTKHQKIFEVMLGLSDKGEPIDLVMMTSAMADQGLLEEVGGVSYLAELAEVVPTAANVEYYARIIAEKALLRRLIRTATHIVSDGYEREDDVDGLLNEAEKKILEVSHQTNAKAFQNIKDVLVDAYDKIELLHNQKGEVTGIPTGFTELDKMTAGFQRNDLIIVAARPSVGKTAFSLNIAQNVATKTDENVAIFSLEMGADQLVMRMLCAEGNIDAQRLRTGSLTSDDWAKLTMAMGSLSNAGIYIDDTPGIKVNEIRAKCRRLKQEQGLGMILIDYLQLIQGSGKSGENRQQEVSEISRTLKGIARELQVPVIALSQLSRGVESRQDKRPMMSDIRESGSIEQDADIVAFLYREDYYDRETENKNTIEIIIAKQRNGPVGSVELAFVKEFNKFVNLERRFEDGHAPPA

Staphylococcus aureus [22] = test: Antibacterial activity against Staphylococcus aureus ATCC 25923 assessed as re-growth at MIC after 24 hrs; format: functional, organism-based
Outline: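 At set times up to 24 h, aliquots were diluted and spread on inhibitor-free LB agar to count viable CFU.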

[23] = Inhibition of Staphylococcus aureus ATCC 25923 replicative DnaB helicase using 0.1875 to 3 mM ATP as substrate assessed as DNA duplex strand-unwinding by FRET assay
Outline: (§2)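 S. aureus helicase FRET unwinding assay run with varied DNA duplex or ATP concentrations, in triplicate. RFU/min slopes were normalized to the uninhibited control, and IC50 came from four-parameter nonlinear fits.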

[24] = Inhibition of Staphylococcus aureus ATCC 25923 replicative DnaB helicase using 3.3 to 90 nM Hel-5'FAM:Hel-3'BHQ as substrate assessed as DNA duplex strand-unwinding by FRET assay; outline: as §2
Staphylococcus aureus [25] = test: Ratio of MIC for Staphylococcus aureus ATCC 25923 in presence of reserpine to MIC for Staphylococcus aureus ATCC 25923 in absence of reserpine; format: functional
[26] = Selectivity index, ratio of CC50 for human HeLa cells to MIC for Bacillus anthracis; format: functional
Outline: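 Selectivity index is HeLa CC50 (MTS assay) divided by the bacterial MIC.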

Staphylococcus aureus [27] = test: Antibacterial activity against Staphylococcus aureus ATCC 25923 by broth microdilution method in presence of reserpine; format: functional
[28] = Selectivity index, ratio of CC50 for human HeLa cells to MIC for Staphylococcus aureus ATCC 25923 in presence of reserpine; format: functional

SMILES	MIC (Staphylococcus aureus [1]) [µg/mL]	MIC (Staphylococcus aureus [2]) [µg/mL]	MIC (Staphylococcus aureus [3]) [µg/mL]	MIC (Staphylococcus aureus [4]) [µg/mL]	MIC (Staphylococcus aureus [5]) [µg/mL]	MIC (Staphylococcus aureus [6]) [µg/mL]	MIC (Staphylococcus aureus [7]) [µg/mL]	MIC (Staphylococcus aureus [8]) [µg/mL]	MIC (Enterococcus faecium [9]) [µg/mL]	MIC (Enterococcus faecium [10]) [µg/mL]	MIC (Enterococcus faecium [11]) [µg/mL]	MIC (Enterococcus faecalis [12]) [µg/mL]	MIC (Enterococcus faecalis [13]) [µg/mL]	MIC (Enterococcus faecalis [14]) [µg/mL]	MIC (Enterococcus faecalis [15]) [µg/mL]	CC50 (HeLa) [µM]	MIC (Staphylococcus aureus [19]) [µM]	MIC (Bacillus anthracis [20]) [µM]	IC50 [21] [µM]	IC50 (Replicative DNA helicase) [µM]	also measured
Cc1c(CCC(=O)O)c(=O)oc2c(C)c(OCc3ccc(-c4ccc(Cl)cc4)cc3)ccc12	2.1 (≈ 4.54 µM)	1.04 (≈ 2.25 µM)	0.52 (≈ 1.12 µM)	0.65 (≈ 1.4 µM)	0.65 (≈ 1.4 µM)	0.78 (≈ 1.68 µM)	1.56 (≈ 3.37 µM)	0.78 (≈ 1.68 µM)	10.4 (≈ 22.5 µM)	9.4 (≈ 20.3 µM)	12.5 (≈ 27 µM)	3.6 (≈ 7.78 µM)	16.7 (≈ 36.1 µM)	4.2 (≈ 9.07 µM)	25 (≈ 54 µM)	25	1.25 (≈ 0.579 µg/mL)	0.625 (≈ 0.289 µg/mL)	1	1.5	MIC (Enterococcus faecalis [16]): 6.3 µg/mL (≈ 13.6 µM); MIC (Bacillus licheniformis): 0.098 µg/mL (≈ 0.212 µM); MIC (Bacillus anthracis [17]): 0.17 µg/mL (≈ 0.367 µM); MIC (Bacillus thuringiensis): 0.52 µg/mL (≈ 1.12 µM); MIC (Bacillus subtilis): 3.1 µg/mL (≈ 6.7 µM); inhibition (Staphylococcus aureus [18]): 8%
Cc1c(CCC(=O)O)c(=O)oc2c(C)c(OCc3ccc(-c4ccccc4)cc3)ccc12	12.5 (≈ 29.2 µM)	3.1 (≈ 7.23 µM)	1.56 (≈ 3.64 µM)	2.1 (≈ 4.9 µM)	1.56 (≈ 3.64 µM)	2.6 (≈ 6.07 µM)	4.2 (≈ 9.8 µM)	1.56 (≈ 3.64 µM)	2.1 (≈ 4.9 µM)	14.6 (≈ 34.1 µM)	2.6 (≈ 6.07 µM)	16.7 (≈ 39 µM)	> 25	18.8 (≈ 43.9 µM)	> 25	82	2.5 (≈ 1.07 µg/mL)	1.25 (≈ 0.536 µg/mL)	2	3	MIC (Enterococcus faecalis [16]): 5.2 µg/mL (≈ 12.1 µM); MIC (Bacillus licheniformis): 0.39 µg/mL (≈ 0.91 µM); MIC (Bacillus anthracis [17]): 0.52 µg/mL (≈ 1.21 µM); MIC (Bacillus thuringiensis): 0.65 µg/mL (≈ 1.52 µM); Activity (Staphylococcus aureus [22]): Active; inhibition (Staphylococcus aureus [18]): 6%; IC50 [23]: 1.5 µM; IC50 [24]: 1.8 µM
Cc1c(CCC(=O)O)c(=O)oc2c(C)c(OCc3ccc(-c4ccc(C(F)(F)F)cc4)cc3)ccc12	–	–	–	–	–	–	–	–	–	–	–	–	–	–	–	20.3	50 (≈ 24.8 µg/mL)	< 0.8	3.3	6.1	Ratio (Staphylococcus aureus [25]): 8; Selectivity Index [26]: >25.4; MIC (Staphylococcus aureus [27]): 6.3 µM; Selectivity Index [28]: 3.2
